Source: PubChem BioAssay (several laboratories)
sPLA2-III inh: Inhibits HGIII-sPLA2 liposome hydrolysis, primary screen. Q9NZ20. QFRET BODIPY PC-A2 liposome hydrolysis, fluorescence. inhibition, % at 12.2 µM. 370,000 tested, 0.56% active. AID 743126;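 active = inhibition above mean plus 3 SD of compounds lying within the high and low control bounds, cut at about 19% in these data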;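 also: 0% = median of test compound wells and 100% = no enzyme DMSO wells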
Target sequence (Q9NZ20 whole entry, looked up): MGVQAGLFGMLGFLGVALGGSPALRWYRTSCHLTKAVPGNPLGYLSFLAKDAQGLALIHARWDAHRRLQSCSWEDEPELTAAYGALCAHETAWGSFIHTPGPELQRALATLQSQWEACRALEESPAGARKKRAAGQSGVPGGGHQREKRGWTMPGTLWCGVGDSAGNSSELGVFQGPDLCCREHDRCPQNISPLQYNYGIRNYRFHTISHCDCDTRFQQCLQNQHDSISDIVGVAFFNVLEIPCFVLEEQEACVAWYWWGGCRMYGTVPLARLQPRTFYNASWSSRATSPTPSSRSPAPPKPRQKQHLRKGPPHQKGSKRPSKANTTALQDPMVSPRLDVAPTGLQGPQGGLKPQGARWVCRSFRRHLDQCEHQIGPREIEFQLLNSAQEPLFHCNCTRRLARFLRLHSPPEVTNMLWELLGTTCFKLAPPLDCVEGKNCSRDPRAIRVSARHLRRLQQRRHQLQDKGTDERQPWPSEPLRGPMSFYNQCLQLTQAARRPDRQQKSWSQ
TAG inh: reduces triacylglycerol accumulation in H9c2 cells; 230,000 tested, 0.66% active; Nile Red lipid (TAG) fluorescence; cells loaded with 200 µM oleic acid; inhibition, % at 12.5 µM;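 active = pattern-corrected inhibition of lipid staining of at least 50% with the nuclear-stain viability signal not falling by more than 50%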;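 also: 0% = DMSO wells and 100% = triacsin C control wells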
MT1-MMP act inh: MT1-MMP (human) activation inhibition; P50281; HT1080 RFP-PRO-GFP cells, GFP/RFP ratio fluorescence, overnight; percent of plate control window, DMSO zero; GFP/RFP ratio change, % at 20 µM; 360,000 tested, 0.061% active;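 active = GFP/RFP ratio change of at least 30% with cell ATP level not reduced by more than half and red fluorescence within 50% of control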
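Test system: HT1080 cells expressing an RFP-PRO-GFP fluorescent reporter construct / Compound dosing: single-point 20 µM compound, 1% DMSO / Schedule: cells overnight before dosing, compound overnight, 37 °C, 5% CO2 / Evaluation: GFP/RFP fluorescence ratio / Control set: DMSO and RFP-L50D-GFP cell wells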
Efflux pump mplx: blocks antifungal efflux pumps in multiplex yeast assay | S. cerevisiae Candida pump triplex, Nile Red efflux | inhibition, % at 10 µM | AID 485275 | 330,000 tested, 0.44% active;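 active = plate passing quality check with inhibition over a set limit, or well fluorescence over plate mean plus 4 SD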;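 also: Nile Red retained in pooled yeast measured as flow cytometry median fluorescence; 0% = buffer negative control and 100% = Enniatin B positive control; higher means more Nile Red kept so more efflux inhibition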
An asterisk follows results filed as active; nt = no result given. Shown are actives, neighbours in structure and some others; about 1.3% of the full set was active somewhere.

SMILES	sPLA2-III inh	TAG inh	MT1-MMP act inh	Efflux pump mplx
COc1ccc(C2NCCc3c2[nH]c2ccccc32)cc1COc1ccc(F)cc1 (configuration not stated)	-5.3	114.8*	-13.3	0.0
CCN(CC)CC(C)(C)C(=O)/C=C/c1ccc(/C=C/C(=O)C(C)(C)CN(CC)CC)cc1	-6.3	112.3*	-20.8	nt
CCN(CC)C(=O)O[C@H]1CC[C@@]23CCCN2C(=O)CCC[C@H]3[C@H]1C	10.1	nt	nt	nt
N#Cc1csc(CCNC(=O)c2ccccc2)n1	-1.9	1.8	-1.9	nt
Cc1ccc(Sc2ccc(NC(=O)CCN3C(=O)NC4(CCCC4)C3=O)cc2)c(C)c1	-20.1	11.8	5.0	0.5
Cc1c(C#N)c(N)nc(Cl)c1C#N	-1.0	-3.0	6.5	0.1
O=C(COC(=O)c1ccncc1)Nc1cc(Cl)c(Cl)cc1Cl	nt	nt	nt	0.8*
CCN(CCCNC(=O)c1cn(CC)c2ccc(S(=O)(=O)N(C)C)cc2c1=O)c1cccc(C)c1	4.3	55.7*	-0.1	-0.2
C[C@H](CO)N1C[C@H](C)[C@@H](CN(C)C(=O)NC2CCCCC2)Oc2ccc(NC(=O)Nc3ccccc3)cc2C1=O	-2.4	-6.3	6.1	0.1
COc1ccc(-n2cnc3ccccc32)cc1	0.8	nt	-8.9	-0.1
O=C(CCN1C(=O)/C(=C/c2ccc(Cl)cc2)SC1=S)NCCCn1ccnc1	-17.6	nt	-0.1	0.0
CCN1C(=O)[C@H]2[C@@H](c3ccc(-c4cccc(Cl)c4)c(OC)c3)N[C@@](CC(C)C)(C(=O)OC)[C@H]2C1=O	-8.2	70.0*	-20.5	nt
COc1cc(-c2noc(C)c2C#Cc2ccccn2)cc(OC)c1OC	-7.3	69.7*	9.2	0.0
COc1cccc(-n2cn[nH]c2=S)c1	-1.0	-14.0	0.8	-0.1
Cc1cc(Cl)ccc1NC(=O)CCC(=O)N/N=C/c1cc([N+](=O)[O-])ccc1O	3.9	-5.5	3.0	-0.1
O=C(Cn1ncc(Cl)c(Cl)c1=O)NC(=O)NC1CCCCC1	-3.6	56.3*	-6.6	0.4
CN(C)c1ccc(/C=C/c2ccc3ccccc3[n+]2C)cc1	19.5*	nt	86.6	28.8*
CCOC(=O)[C@]12CCCCC/C=C\1N(CCc1ccc(Cl)cc1)C(=O)[C@H]2CC(=O)NCc1cccc(C(F)(F)F)c1	-16.6	nt	nt	nt
C=CC[n+]1ccc(/C=C2\C=Cc3cc(C)ccc3N2CC)c2ccccc21	nt	3.5	60.7*	nt
Cc1cccc(NCc2ccc(Br)cc2)n1	4.5	nt	-2.9	0.0
CC(=O)C(=Cc1ccc(C(=O)O)cc1)C(C)=O	2.1	-3.6	0.3	0.2
CCOC(=O)C1CSCCS(=O)(=O)N1Cc1cccc(F)c1 (configuration not stated)	8.4	nt	nt	nt
O=C(NNC(=S)NC1CCCCC1)c1cccs1	11.5	nt	1.0	-0.3
O=c1c2c(-c3ccccc3)csc2nc2c3ccccc3c(NCCN3CCOCC3)nn12	-22.6	100.5*	-2.7	nt
C=C1CCN(C(C)C(=O)OC)S(=O)(=O)c2ccccc21 (configuration not stated)	6.8	55.4*	6.0	0.0
SMILES	sPLA2-III inh	TAG inh	MT1-MMP act inh	Efflux pump mplx
Cc1cccc(OCCC(=O)NNC(=O)Cn2nc(C)cc2C)c1	1.0	0.7	-1.5	-0.1
Cc1ccc(S(=O)(=O)Nc2ccc(S(=O)(=O)Nc3cc(C)nc(C)n3)cc2)cc1	-8.3	1.5	3.4	0.1
Cc1nc(C2CCC3C4CCC5=CC(=O)CC[C@]5(C)C4CC[C@]23C)cs1 (some centres not stated)	2.5	nt	nt	2.0*
CC(C)(C)S(=O)N1Cc2cc(C(=O)NCC(F)(F)F)nc(-c3cccc(-c4cccc(F)c4)c3)c2[C@H]1CCO (some centres not stated)	-19.7	nt	-0.6	nt
COc1ccc(C[C@H]2CN3C(=NC[C@@H]3Cc3ccccc3)N2CCNC(=O)c2ccc(C)c(Br)c2)cc1	nt	120.0*	0.0	0.0
O=C(CCl)N(c1ccccc1)c1c[nH]c2ccccc12	-6.0	78.7*	-7.6	-0.2
S=C(NN=C(c1ccccc1)c1ccccn1)N(Cc1ccccn1)Cc1ccccn1	-3.2	62.4*	-4.3	nt
O=c1c2ccccc2c(C=Nc2ccc(Cl)cn2)c(O)n1-c1cc(Cl)ccc1N1CCOCC1	-2.9	nt	6.4	0.4*
O=C(Nc1cccc(S(=O)(=O)N2CCCCC2)c1)c1ccccn1	-1.2	-28.8	1.3	0.0
O=C(NCCN1CCc2ccccc2C1)Nc1ccc([N+](=O)[O-])cc1	21.3*	0.7	4.3	0.0
